Experimental data from different studies.
Compare with care: the assays were run in different laboratories.
Target: Cannabinoid receptor 2 (CNR2, Homo sapiens, UniProt P34972)

CC1(C)C(C(=O)c2cn(CCCCCF)c3ccccc23)C1(C)C — EC50 (GTPγS binding; agonist; radiometric; cell membranes): 145 nM
CCOC(=O)C(CC)(CCCSCCOCCOCCOCCNC(=O)OC(C)(C)C)NC(=O)c1ccc(C2CC2)c(Cc2ccc(F)cc2)n1 (stereo not drawn) — EC50 (cAMP; agonist): 10 nM
C[C@H]1CC[C@H]2[C@H](C1)c1c(O)cc(-c3csc4ccccc34)cc1OC2(C)C — EC50 (GTPγS binding; agonist; radiometric; cell membranes): 16000 nM
Cc1nc([C@@](C)(CC2CC2)NC(=O)c2cc(OCC(F)(F)F)c(C3CC3)cn2)no1 — EC50 (cAMP; agonist): 8 nM
COc1ccc(-c2cnc3c(c2)cc(C(=O)NC2CCC(C)CC2)c(=O)n3CCN2CCOCC2)cc1 (stereo not drawn) — IC50 (ligand displacement; radioligand): 5.56 nM
NC(=O)[C@@H]1CC(F)(F)CN1C(=O)c1ccc(N2CC(F)(F)C2)c(OCC2CC2)n1 — EC50 (cAMP; agonist): 3 nM
CCOC(=O)[C@](CC)(CCC[S+]([O-])CCOCCOCCNC(=O)OC(C)(C)C)NC(=O)c1ccc(C2CC2)c(Cc2ccc(F)cc2)n1 (stereo partly drawn) — EC50 (cAMP; agonist): 7.9 nM
CC1CCC(NC(=O)c2cc3cc(Br)cnc3n(CCN3CCOCC3)c2=O)CC1 (stereo not drawn) — IC50 (ligand displacement; radioligand): 4.95 nM
CCCCCn1cc(C(=O)C2C(C)(C)C2(C)C)c2ccccc21 — EC50 (GTPγS binding; agonist; radiometric; cell membranes): 334 nM
